Reference: publication PMC2677757 (Drug metabolism and disposition: the biological fate of …, 2009)
In brackets after ≈: the same amount, converted by molar mass. Marks after values point to notes of the source that are not given here.

Experiments:
[1] = Solubility of OHPCBs in the SULT assay buffer by light scattering at 400 nm; format: physicochemical
rSULT1A1 [2] = molecular target: T1, rSULT1A1 (Rattus norvegicus, UniProt P17988); test: Inhibition of rSULT1A1-catalyzed sulfation of 2-naphthol; format: biochemical
T1 sequence (P17988 whole entry): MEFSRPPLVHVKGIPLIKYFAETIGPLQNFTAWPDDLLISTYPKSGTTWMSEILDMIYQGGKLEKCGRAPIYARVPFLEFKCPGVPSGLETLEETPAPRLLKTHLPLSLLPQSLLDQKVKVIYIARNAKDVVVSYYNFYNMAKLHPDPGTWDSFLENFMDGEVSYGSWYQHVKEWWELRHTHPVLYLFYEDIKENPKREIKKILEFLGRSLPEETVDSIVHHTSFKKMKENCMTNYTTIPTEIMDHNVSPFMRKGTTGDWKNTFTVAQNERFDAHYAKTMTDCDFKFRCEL

rSULT1A1 [3] = molecular target: T1, rSULT1A1; test: Assay of OHPCBs as potential substrates of rSULT1A1; format: biochemical; conditions: presence of reducing agents; within limits of solubility
In short: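 Recombinant rat SULT1A1 was expressed in E. coli at 29°C without IPTG and purified by PAP-agarose affinity with a PAP gradient in DTT-containing buffer. […] Substrate-dependent PAP formation was the read-out.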

rSULT1A1 [4] = molecular target: T1, rSULT1A1; test: Sulfation of OHPCBs by rSULT1A1 pretreated with GSH or GSSG; format: biochemical; conditions: for Substrate inhibition in both reduced and oxidized rSULT1A1-catalyzed reactions: 1 mM GSH or 1 mM GSSG pretreatment; for Sulfation by GSSG-pretreated rSULT1A1 compared with GSH-pretreated enzyme: 1 mM GSSG vs 1 mM GSH, Fig. 3A; for Sulfation at varying OHPCB concentrations, rSULT1A1 pretreated with 1 mM GSSG: Fig. 3B
In short: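 DTT was stripped from purified enzyme by gel filtration at 4°C, leaving less than 0.06 mM. Enzyme was held 1 h at 25°C under argon with 1 mM GSH or GSSG, and GSH was checked by DTNB. Assays used 0.75 μg enzyme, 0.25 M phosphate pH 7.0, 200 μM PAPS and no 2-mercaptoethanol, 6 min at 37°C. Test compound was 100 μM or varied. PAP formation was corrected by a no-compound blank, in duplicate or triplicate.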

hSULT2A1 = conditions: ref Liu et al., 2006; cited from earlier work
rSULT2A3 = molecular target: T2, rSULT2A3 (Rattus norvegicus, UniProt P22789); test: Inhibition of rSULT2A3-catalyzed sulfation of DHEA; format: biochemical; conditions: for Inhibition of rSULT2A3 reached: DHEA as substrate, within solubility limits
T2 sequence (P22789 1-284): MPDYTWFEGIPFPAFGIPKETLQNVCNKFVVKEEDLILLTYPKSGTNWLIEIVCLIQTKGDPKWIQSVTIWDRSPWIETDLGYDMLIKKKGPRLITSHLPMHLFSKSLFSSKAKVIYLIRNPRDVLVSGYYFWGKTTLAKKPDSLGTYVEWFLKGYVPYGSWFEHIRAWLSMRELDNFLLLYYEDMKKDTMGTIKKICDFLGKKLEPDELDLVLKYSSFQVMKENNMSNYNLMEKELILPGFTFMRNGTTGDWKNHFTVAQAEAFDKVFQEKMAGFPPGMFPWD

rSULT1A1 [5] = molecular target: T1, rSULT1A1; test: Reversibility of the effect of GSSG on rSULT1A1 by reduction with DTT; format: biochemical; conditions: 25°C 1 hr pretreatment; 2-naphthol 250 μM, 4′-OH PCB 6 100 μM; mean and SD, n=3
[6] = 37°C, 0.25 M potassium phosphate pH 7.0, […] (v/v) acetone, 7.5 mM 2-mercaptoethanol, light scattering
[7] = 37 °C, pH 7, aqueous buffer, kinetic from dmso stock

Oc1ccc(-c2cc(Cl)cc(Cl)c2)cc1Cl [4′-OH PCB 36]
Solubility [1, 6]: 50 µM (≈ 13.7 µg/mL) | Inhibition of rSULT1A1 reached (rSULT1A1 [2]; 2-naphthol as substrate, up to full inhibition or limit of solubility): about 65%

Oc1ccc(-c2ccc(Cl)c(Cl)c2)cc1 [4′-OH PCB 12]
Solubility [1, 6]: ≥500 µM

Oc1ccc(Cl)cc1-c1ccc(Cl)c(Cl)c1 [6′-OH PCB 35]
Solubility [1, 6]: 100 µM (≈ 27.4 µg/mL) | Substrate inhibition with rSULT1A1 (rSULT1A1 [3]): did not show substrate inhibition | Substrate inhibition in both reduced and oxidized rSULT1A1-catalyzed reactions (rSULT1A1 [4]): absence of substrate inhibition | Sulfation by GSSG-pretreated rSULT1A1 compared with GSH-pretreated enzyme (rSULT1A1 [4]): only slightly increased

Oc1c(Cl)cc(-c2ccc(Cl)cc2Cl)cc1Cl [4′-OH PCB 68]
Solubility [1, 6]: 50 µM (≈ 15.4 µg/mL) | Substrate activity for hSULT2A1 (hSULT2A1): good substrates

Oc1ccc(-c2cc(Cl)ccc2Cl)cc1 [4′-OH PCB 9]
Solubility [1, 6]: 500 µM (≈ 120 µg/mL) | Inhibition of rSULT2A3 reached (rSULT2A3): full inhibition | Substrate inhibition in both reduced and oxidized rSULT1A1-catalyzed reactions (rSULT1A1 [4]): presence of substrate inhibition | Sulfation by GSSG-pretreated rSULT1A1 compared with GSH-pretreated enzyme (rSULT1A1 [4]): only slightly increased | Inhibition of hSULT2A1 (hSULT2A1): potent inhibitor

Oc1ccc2ccccc2c1 [2-Naphthol]
Rate of sulfation, rSULT1A1 pretreated with 1 mM GSSG (rSULT1A1 [5]): 50.2±2.1 ^c nmoles of product/mg/min | Rate of sulfation, rSULT1A1 pretreated with 5 mM DTT (rSULT1A1 [5]): 38.3±4.7 nmoles of product/mg/min

Oc1ccc(-c2ccc(Cl)c(Cl)c2)c(Cl)c1 [4′-OH PCB 33, 2,3′,4′-Trichloro-biphenyl-4-ol]
Solubility [1, 7]: 50 µM (≈ 13.7 µg/mL) | IC50 (rSULT1A1 [2]): 26.2 µM | Inhibition of rSULT2A3 reached (rSULT2A3): less than 50% | Sulfation at varying OHPCB concentrations, rSULT1A1 pretreated with 1 mM GSSG (rSULT1A1 [4]): concentration-dependent sulfation

Oc1ccc(-c2ccc(Cl)cc2)cc1 [4′-OH PCB 3]
Solubility [1, 6]: 300 µM (≈ 61.4 µg/mL)

Oc1c(Cl)cc(-c2ccccc2Cl)cc1Cl [4-OH PCB 34]
Solubility [1, 6]: 300 µM (≈ 82.1 µg/mL) | Substrate activity for hSULT2A1 (hSULT2A1): good substrates

Oc1c(Cl)cc(-c2ccccc2)cc1Cl [4-OH PCB 14]
Solubility [1, 6]: ≥1000 µM | Sulfation at varying OHPCB concentrations, rSULT1A1 pretreated with 1 mM GSSG (rSULT1A1 [4]): concentration-dependent sulfation

Oc1ccc(-c2ccccc2Cl)cc1Cl [4′-OH PCB 6, 3,2′-Dichloro-biphenyl-4-ol]
Solubility [1, 7]: 250 µM (≈ 59.8 µg/mL) | IC50 (rSULT1A1 [2]): 22.7 µM | Inhibition of rSULT2A3 reached (rSULT2A3): less than 50% | Sulfation at varying OHPCB concentrations, rSULT1A1 pretreated with 1 mM GSSG (rSULT1A1 [4]): concentration-dependent sulfation | Rate of sulfation, rSULT1A1 pretreated with 1 mM GSSG (rSULT1A1 [5]): 37.3±4.0 nmoles of product/mg/min

Oc1ccc(-c2ccc(Cl)cc2)c(Cl)c1 [4-OH PCB 8, 2,4′-Dichloro-biphenyl-4-ol]
Solubility [1, 7]: ≥ 500 µM | IC50 (rSULT2A3): ~400 µM

Oc1ccc(-c2ccc(Cl)c(Cl)c2)cc1Cl [4′-OH PCB 35]
Solubility [1, 6]: 50 µM (≈ 13.7 µg/mL) | Substrate inhibition with rSULT1A1 (rSULT1A1 [3]): did not show substrate inhibition

Oc1ccc(-c2ccc(Cl)cc2Cl)cc1Cl [4′-OH PCB 25]
Solubility [1, 6]: 100 µM (≈ 27.4 µg/mL)
